Rows were chosen to be rich in hits. Some 3.8% of all compounds tested hit in one or more screens of this group.
CHO parental Ca: signal in parental CHO cells, OX1R antagonist counter-screen; parental CHO-K1, ATP-induced calcium, Fluo-8 fluorescence; inhibition, % at 5.6 µM; actives 0.63% (n = 330,000);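 active means inhibition above that plate's mean sample inhibition plus 3 SD, cut at about 26% in these data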;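 further: 0% = ATP-challenged DMSO wells and 100% = DMSO wells without ATP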
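Assay system – parental CHO cells · Reagent – ATP stimulus · Detection – intracellular calcium via Fluo-8 no-wash fluorescent dye · Evaluation – percent inhibition of ATP-evoked calcium rise, normalized to controls · Controls – ATP wells versus no-ATP DMSO wells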
OX1R antag-1: antagonists of human orexin 1 receptor | O43613 | CHO/OX1R cells, Fluo-8 calcium fluorescence, orexin A | inhibition, % at 5 µM | actives 0.43% (n = 330,000) | AID 434989;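 active means inhibition above its plate's threshold, mean inhibition of all tested compounds on the plate plus 3 SD, cut at about 37% in these data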;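 further: 0% = orexin A challenge wells and 100% = SB-334867-A antagonist wells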
Target sequence (O43613 whole entry, looked up): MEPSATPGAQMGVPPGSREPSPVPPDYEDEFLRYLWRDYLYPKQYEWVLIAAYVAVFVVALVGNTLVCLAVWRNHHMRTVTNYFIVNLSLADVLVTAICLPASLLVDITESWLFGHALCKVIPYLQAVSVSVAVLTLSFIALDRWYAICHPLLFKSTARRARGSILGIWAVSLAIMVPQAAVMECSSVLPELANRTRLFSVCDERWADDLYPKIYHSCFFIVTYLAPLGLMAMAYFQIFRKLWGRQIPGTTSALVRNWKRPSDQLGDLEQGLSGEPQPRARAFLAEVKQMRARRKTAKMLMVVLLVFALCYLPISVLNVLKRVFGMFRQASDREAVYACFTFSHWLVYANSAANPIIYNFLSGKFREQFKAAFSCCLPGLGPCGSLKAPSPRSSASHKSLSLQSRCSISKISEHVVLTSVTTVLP
MPTP inh: permeability transition pore inhibition; isolated mouse mitochondria, Ca2+ swelling absorbance, 30 min; inhibition, % at 10 µM; actives 1.4% (n = 360,000); AID 602449;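 active means inhibition of 50% or more, scaled per plate between neutral and stimulator controls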;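 further: 0% = DMSO wells given calcium and 100% = 1 mM EGTA wells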
OX1R antag-2: OX1R (human) antagonism; O43613; OX1R-expressing cells, FRET antagonist read-out; inhibition, % at 6.6 µM; actives 1.8% (n = 330,000); AID 485270; in the data active means inhibition mostly above about 38%, no sharp cut-off; inactive means mostly below about 40%;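 further: 0% = agonist challenge alone and 100% = reference antagonist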
GPR7 antag: blocks human GPR7 receptor signaling | inhibition, % at 4.4 µM | actives 1.1% (n = 290,000) | GPR7-expressing cells, fluorescence antagonist assay | P48145; in the data active means inhibition above about 16%, passing the limit was not always enough;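 further: cells stimulated with the agonist NPW; 0% = agonist with vehicle and 100% = vehicle without agonist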
OX1R HTRF confirm: OX1R (human) antagonism, HTRF confirmed. shares compounds with OX1R antag-2. OX1R-expressing cells, HTRF antagonist assay. inhibition, % at 6.6 µM. actives 49% (n = 1,800); in the data active means inhibition above about 55%;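 further: CHO cells expressing OX1R stimulated with orexin A at about EC80; 0% = agonist challenge alone and 100% = reference antagonist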
CHO-K1 HTRF: counter-screen for OX1R antagonists: effect in parental CHO-K1 cells. shares compounds with OX1R antag-2. HTRF counterscreen. inhibition, % at 6.6 µM. actives 48% (n = 1,800). AID 493232; in the data active means inhibition above about 17%;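 further: 0% = agonist challenge with vehicle and 100% = vehicle alone without agonist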
* marks the source's active call; other numbers are inactive results; . = not tested or not shown.

SMILES | CHO parental Ca | OX1R antag-1 | MPTP inh | OX1R antag-2 | GPR7 antag | OX1R HTRF confirm | CHO-K1 HTRF
CCN1CCN(C(=O)c2cc3cc4cc(OC)ccc4nc3s2)CC1 | -9.3 | -16.0 | -2.0 | 109.7* | 2.9 | 10.8 | 0.1
CCCCCCOc1ccc(/C(C)=N/NC2=NCCN2)cc1[N+](=O)[O-] | -2.5 | -6.3 | -0.8 | 4.8 | 1.1 | . | .
CCOC(=O)c1nn(-c2ccccc2C)c(=O)c2c(N)scc12 | -2.3 | -14.0 | -0.2 | 9.3 | -1.1 | . | .
O=C(Nc1nnc([C@@H]2C[C@H](O)[C@@H](CO)O2)s1)Nc1ccc(F)cc1F | . | . | -0.4 | . | . | . | .
C/C=N\NC(=O)CNC(=O)CNC(=O)c1ccccc1 | 1.1 | 2.7 | -1.0 | 7.1 | -3.0 | . | .
CCOc1ccc(C(=O)NCC(=O)OCCN2C(=O)c3ccccc3C2=O)cc1OCC | -15.7 | -13.4 | -1.8 | 14.8 | . | . | .
O=[n+]1c2c(n([O-])c3cc(F)ccc31)CCCC2 | -1.6 | -9.1 | -0.2 | 81.8* | -0.1 | 36.3 | 53.7*
N/C(=N\OC(=O)c1cccc([N+](=O)[O-])c1)c1ccccn1 | -9.8 | -9.4 | -0.9 | 96.5* | -1.2 | 44.5 | 37.7*
O=C1C(=O)c2ccccc2C([O-])=C1[n+]1ccccc1 | -9.7 | -13.4 | -1.8 | 170.9* | -6.0 | 59.9* | 108.5*
COc1cc(OC)cc(C(=O)Nc2ccc(-c3nc4ccccc4o3)cc2)c1 | -14.2 | 11.6 | 0.2 | 86.5* | -14.9 | 25.0 | 7.0
C=CCn1c(=O)c(C#N)cc2c(=O)n3ccccc3nc21 | -5.6 | -9.0 | -4.3 | 136.9* | 3.6 | 43.6 | 33.9*
NC(=S)n1[nH]c(-c2ccc([N+](=O)[O-])cc2)c(N=Nc2ccccc2[N+](=O)[O-])c1=O | . | . | 43.6 | . | -7.3 | . | .
Cc1ccc(CNC(=O)COC(=O)c2ccc(S(=O)(=O)NCc3ccco3)cc2)cc1 | -0.4 | -5.4 | -0.2 | -5.4 | . | . | .
COC(=O)[C@]12CCCCC=C1N(Cc1ccco1)C(=O)[C@H](CC(=O)NCc1cccc3ccccc13)C2 | . | . | 0.3 | . | . | . | .
O=C(N/N=C/C(Cl)=C\c1ccccc1)c1cccs1 | 1.6 | 14.7 | 5.1 | 86.6* | -4.4 | 61.9* | 8.6
CCOc1ccccc1NC(=O)NNS(=O)(=O)c1cc(C)ccc1C | . | . | 1.6 | . | 4.8 | . | .
Cc1cc(=O)[nH]c(N/N=C/c2c(C)oc3ccccc23)n1 | -12.8 | -9.0 | 1.0 | 76.9* | 1.2 | 84.9* | 5.5
CCNc1sc(C(=O)OCC)c(N)c1C#N | 2.6 | -15.3 | -4.1 | 15.7 | -4.9 | . | .
CC(C)(CO)Nc1ccc([N+](=O)[O-])cc1[N+](=O)[O-] | 0.5 | 5.1 | -9.7 | 93.6* | -4.0 | 34.4 | 37.5*
c1coc(-c2cc3nc(NC4CCCCC4)ccn3n2)c1 | . | . | -0.6 | . | . | . | .
CCOC(=O)COc1ccc2cc(C(=O)OCC)c(=O)oc2c1 | 4.4 | -2.6 | -0.2 | 110.4* | -5.4 | 34.0 | 38.4*
C/[N+]([O-])=C1\Cc2ccccc2C1=O | -12.2 | -15.5 | -2.6 | 104.7* | 0.0 | 52.5 | 62.7*
CCN(C(=O)COC(=O)COc1ccccc1Cl)c1c(N)n(Cc2ccccc2)c(=O)[nH]c1=O | -12.0 | -11.7 | 0.3 | 11.4 | . | . | .
CCCN1CCCC[C@H]1C(=O)Nc1c(C)cccc1C | 7.1 | -1.9 | -1.0 | 9.5 | . | . | .
CN(NC(=O)c1ccccc1Cl)c1ncc(C(F)(F)F)cc1Cl | -3.6 | -15.8 | 0.9 | 15.9 | -4.5 | . | .
SMILES | CHO parental Ca | OX1R antag-1 | MPTP inh | OX1R antag-2 | GPR7 antag | OX1R HTRF confirm | CHO-K1 HTRF
CCOc1ccc(NC(=O)CSc2ncc(-c3ccc(F)cc3)n2Cc2ccco2)cc1 | -2.9 | 11.8 | 8.4 | 15.6 | 6.3 | . | .
O=C(CCN1C(=O)c2cccc3cccc(c23)C1=O)N1CCOCC1 | 3.0 | -12.7 | -0.6 | 79.7* | -0.7 | 45.2 | 64.4*
Clc1ccccc1C1CC(c2ccccc2)Nc2ncnn21 (configuration not stated) | -6.8 | -16.0 | -1.2 | 78.8* | -5.3 | 21.6 | 0.7
O=[N+]([O-])c1ccc(N2CCN(CCOCCO)CC2)c([N+](=O)[O-])c1 | 2.9 | -2.8 | -2.0 | 85.1* | -4.1 | 46.4 | 38.6*
N=c1c(C(=O)NCc2ccc(F)cc2)cc2c(=O)n3ccccc3nc2n1CCCN1CCOCC1 | 0.2 | -1.8 | -3.9 | 82.3* | 4.7 | 65.2* | 34.6*
Fc1ccc(NC(=S)Nc2cccnc2)c(Cl)c1 | -3.4 | -8.6 | 1.3 | 97.5* | -3.7 | 17.7 | 3.1
